According to article PMC6133083 (European Journal of Drug Metabolism and Pharmacokinetics, 2018):

Experiments:
[1] = system: P-gp/BCRP at the non-human primate BBB; conditions: intravenous administration; cited from earlier work
[2] = system: P-gp/BCRP; conditions: humans, oral dosing; cited from earlier work
[3] = FVB mice, microemulsion dosing; cited from earlier work
[4] = type: in vivo, Sprague–Dawley rats
Summary of the method: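 Male Sprague–Dawley rats (10–12 weeks, 0.31–0.48 kg), n = 5/group, given 15 mg/kg once as solution or microemulsion by gavage or i.p. injection. The solution only was also given as an i.v. tail-vein bolus under isoflurane. Sublingual blood was drawn at 0.5, 1, 2, 4, 8 and 24 h. Plasma was methanol-precipitated and assayed by LC–MS/MS (calibration 0.005–10 µg/mL). Cmax, Tmax and trapezoidal AUC0–24 came from non-fitted data, expressed relative to i.v.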

[5] = Tolerability of tariquidar administration in rats; type: in vivo, Sprague–Dawley rats; conditions: 15 mg/kg single dose, intravenous, oral or intraperitoneal
[6] = system: P-gp at the BBB; conditions: rats, plasma concentration; cited from earlier work
[7] = system: P-gp at the human BBB; conditions: humans, P-gp inhibition at the BBB, plasma concentration; cited from earlier work
[8] = system: human BCRP; conditions: cited from earlier work
[9] = system: human P-gp; conditions: cited from earlier work
[10] = system: P-gp at the BBB; conditions: humans, cited from earlier work
[11] = rats and monkeys, after intravenous [14C]tariquidar; cited from earlier work
[12] = humans, after intravenous administration; cited from earlier work
[13] = Sprague-Dawley, rat, plasma, iv, 15 mg/kg
[14] = intraperitoneal dosing, both formulations pooled, rats
[15] = oral dosing irrespective of formulation, rats

COc1cc2c(cc1OC)CN(CCc1ccc(NC(=O)c3cccc4c(=O)c5cccc(OC)c5[nH]c34)cc1)CC2 [elacridar]
increase in brain distribution of [11C]erlotinib [1]: 3.5 fold
effect on brain uptake of [11C]erlotinib [2]: failed to increase brain uptake
oral bioavailability [3]: 47%

COc1cc2c(cc1OC)CN(CCc1ccc(NC(=O)c3cc(OC)c(OC)cc3NC(=O)c3cnc4ccccc4c3)cc1)CC2 [tariquidar]
AUC(0-t) [4, 13]: 25200 ng·h/mL
Cmax [4, 13]: 1900 ng/mL
Tmax [4, 13]: 30 min
concentration at 30 min [4, 13]: 1910 ± 290 ng/mL
mean AUC0–24 as % of value after intravenous dosing [4, 14]: ~97%
mean Cmax as % of value after intravenous dosing [4, 14]: approximately 80%
mean AUC0–24 as % of value after intravenous exposure [4, 15]: ~79%
mean Cmax as % of value after intravenous exposure [4, 15]: approximately 65%
tolerability [5]: well tolerated by all animals
in vivo half-maximum effect concentration (EC50) to increase brain uptake of (R)-[11C]verapamil [6]: 0.545 ± 0.03 µg/mL
in vivo EC50 [7]: 1.454 µg/mL
in vitro EC50 for inhibition of its own transport ([8]; human BCRP): 0.201 µg/mL
ratio of EC50 for human BCRP to EC50 for human P-gp ([8]; inhibition of its own transport, in vitro): approximately 20 fold
in vitro EC50 for inhibition of its own transport [9]: 0.011 µg/mL
increase in brain distribution of (R)-[11C]verapamil and [11C]N-desmethyl-loperamide ([10]; PET, continuous intravenous infusion): up to fivefold increases
effect on brain distribution of [11C]N-desmethyl-loperamide ([10]; orally administered tariquidar): failed to reveal an effect
tariquidar-related material in plasma existing as unchanged parent compound [11]: > 95%
tariquidar metabolites in plasma [12]: no tariquidar metabolites were found in plasma
